ChEMBL document CHEMBL1649392, “Synthesis of substituted 3-amino-N-phenyl-1H-indazole-1-carboxamides endowed with antiproliferative activity” (Eur J Med Chem, 2011)

What was measured:
Assay type in all cases: functional
IGROV-1 = experiment: Antiproliferative activity against human IGROV1 cells after 48 hrs by sulforhodamine B assay; settings: IGROV-1, 48 h
How it was run: (§1)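 NCI 60-cell-line panel covering nine cancer types (leukemia, non-small cell lung, colon, CNS, melanoma, ovarian, renal, prostate, breast). Compounds were first tested at a single dose, then in a five-dose screen (series starting 0.01, 0.1 …) if they met NCI threshold criteria. Reported per line: GI50 (molar concentration inhibiting 50% net growth), TGI (total growth inhibition) and LC50 (50% net cell death).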

[1] = Antiproliferative activity against human […] cells after 48 hrs by sulforhodamine B assay; how it was run: as §1
NCI-H460 = experiment: Antiproliferative activity against human NCI-H460 cells after 48 hrs by sulforhodamine B assay; settings: NCI-H460, 48 h; how it was run: as §1
UO-31 = experiment: Antiproliferative activity against human UO31 cells after 48 hrs by sulforhodamine B assay; settings: UO-31, 48 h
How it was run: (§2)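 NCI 60-cell-line panel screen: single dose 10 µM first, then 5-dose testing (0.01, 0.1, … molar series). For each line, GI50 is the molar concentration giving 50% inhibition of net cell growth, TGI gives total inhibition of net growth, and LC50 gives 50% net cell death. Method follows the NCI DTP protocol.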

HOP-62 = experiment: Antiproliferative activity against human HOP62 cells after 48 hrs by sulforhodamine B assay; settings: HOP-62, 48 h; how it was run: as §1
DU-145 = experiment: Antiproliferative activity against human DU145 cells after 48 hrs by sulforhodamine B assay; settings: DU-145, 48 h, read-out: LC50 (the source's name); how it was run: as §1
BT-549 = experiment: Antiproliferative activity against human BT549 cells after 48 hrs by sulforhodamine B assay; settings: BT-549, 48 h; how it was run: as §1
HCC 2998 = experiment: Antiproliferative activity against human HCC2998 cells after 48 hrs by sulforhodamine B assay; settings: HCC 2998, 48 h; how it was run: as §1
CAKI-1 = experiment: Antiproliferative activity against human Caki1 cells after 48 hrs by sulforhodamine B assay; settings: CAKI-1, 48 h; how it was run: as §1
HCT-116 = experiment: Antiproliferative activity against human HCT116 cells after 48 hrs by sulforhodamine B assay; settings: HCT-116, 48 h; how it was run: as §1
UACC-257 = experiment: Antiproliferative activity against human UACC257 cells after 48 hrs by sulforhodamine B assay; settings: UACC-257, 48 h; how it was run: as §2
RXF 393 = experiment: Antiproliferative activity against human RXF393 cells after 48 hrs by sulforhodamine B assay; settings: RXF 393, 48 h; how it was run: as §1
SN12C = experiment: Antiproliferative activity against human SN12C cells after 48 hrs by sulforhodamine B assay; how it was run: as §1
SF-539 = experiment: Antiproliferative activity against human SF539 cells after 48 hrs by sulforhodamine B assay; settings: SF-539, 48 h, read-out: LC50 (the source's name); how it was run: as §1
OVCAR-5 = experiment: Antiproliferative activity against human OVCAR5 cells after 48 hrs by sulforhodamine B assay; settings: OVCAR-5, 48 h; how it was run: as §1
ACHN = experiment: Antiproliferative activity against human ACHN cells after 48 hrs by sulforhodamine B assay; settings: read-out: LC50 (the source's name); how it was run: as §1
M14 = experiment: Antiproliferative activity against human M14 cells after 48 hrs by sulforhodamine B assay; settings: M14, 48 h; how it was run: as §1
SNB-19 = experiment: Antiproliferative activity against human SNB19 cells after 48 hrs by sulforhodamine B assay; settings: SNB-19, 48 h; how it was run: as §1
TK-10 = experiment: Antiproliferative activity against human TK10 cells after 48 hrs by sulforhodamine B assay; settings: TK-10, 48 h; how it was run: as §2
[2] = read-out: LC50 (the source's name)

Compound `Nc1nn(C(=O)Nc2ccc(Cc3ccccc3)cc2)c2ccccc12` has a TGI (IGROV-1) of 48.8 µM, a CC50 (IGROV-1; [2]) greater than 100 µM and a GI50 [1] of 1.86 µM. For the same compound, the TGI [1] was 25.8 µM, the CC50 [1, 2] was 84 µM and the TGI (NCI-H460) was 13 µM. The TGI (UO-31) was greater than 100 µM, the CC50 (UO-31; [2]) was greater than 100 µM and the LC50 (concentration causing 50% net cell death) (HOP-62) was greater than 100 µM. The TGI (HOP-62) was 46.5 µM, the CC50 (DU-145) was greater than 100 µM and the TGI (BT-549) was 39.6 µM. For the same compound, the CC50 (BT-549; [2]) was greater than 100 µM, the TGI (HCC 2998) was 35.9 µM and the CC50 (HCC 2998; [2]) was greater than 100 µM. For the same compound, the TGI (CAKI-1) was 58 µM, the CC50 (CAKI-1; [2]) was greater than 100 µM and the LC50 (concentration causing 50% net cell death) (HCT-116) was greater than 100 µM. The TGI (HCT-116) was greater than 100 µM, the GI50 (UACC-257) was 10 µM and the TGI (UACC-257) was 50.9 µM. For the same compound, the CC50 (UACC-257; [2]) was greater than 100 µM, the TGI (RXF 393) was 58.2 µM and the CC50 (RXF 393; [2]) was greater than 100 µM. For the same compound, the TGI (SN12C) was 28 µM, the CC50 (SN12C; [2]) was 60.6 µM and the CC50 (SF-539) was greater than 100 µM. It also gave a TGI (OVCAR-5) greater than 100 µM, a CC50 (OVCAR-5; [2]) greater than 100 µM and a CC50 (ACHN) greater than 100 µM. It also gave a TGI (M14) greater than 100 µM, a CC50 (M14; [2]) greater than 100 µM and a TGI (SNB-19) greater than 100 µM. It also gave a CC50 (SNB-19; [2]) greater than 100 µM, a TGI (TK-10) greater than 100 µM and a CC50 (TK-10; [2]) greater than 100 µM.
